# ChEMBL document CHEMBL1145038 (J Med Chem, 2003)
# How the values were obtained:
# Histamine H3 receptor [1] = target: T1, Histamine H3 receptor (Rattus norvegicus, UniProt Q9QYN8); experiment: Affinity against rat Histamine H3 receptor using [3H]N-alpha-methyl histamine
# In short: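 Male Sprague–Dawley rat brain homogenate without cerebellum (800 μg) incubated 1 h at 25 °C in 50 mM Na₂HPO₄/KH₂PO₄, pH 7.5, with 0.25 nM [³H]Nα-methylhistamine. Filtered on GF/B, scintillation counted. Nonspecific binding with 10 μM thioperamide. IC50 by log probit; Ki = IC50/(1+L/Ka), Ka from Rosenthal analysis of saturation at 0.1–3.0 nM. Mean ± SE.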
# Histamine H3 receptor [2] = target: T2, Histamine H3 receptor (Homo sapiens, UniProt Q9Y5N1); experiment: Inhibition of human Histamine H3 receptor
# T2 sequence (Q9Y5N1 whole entry): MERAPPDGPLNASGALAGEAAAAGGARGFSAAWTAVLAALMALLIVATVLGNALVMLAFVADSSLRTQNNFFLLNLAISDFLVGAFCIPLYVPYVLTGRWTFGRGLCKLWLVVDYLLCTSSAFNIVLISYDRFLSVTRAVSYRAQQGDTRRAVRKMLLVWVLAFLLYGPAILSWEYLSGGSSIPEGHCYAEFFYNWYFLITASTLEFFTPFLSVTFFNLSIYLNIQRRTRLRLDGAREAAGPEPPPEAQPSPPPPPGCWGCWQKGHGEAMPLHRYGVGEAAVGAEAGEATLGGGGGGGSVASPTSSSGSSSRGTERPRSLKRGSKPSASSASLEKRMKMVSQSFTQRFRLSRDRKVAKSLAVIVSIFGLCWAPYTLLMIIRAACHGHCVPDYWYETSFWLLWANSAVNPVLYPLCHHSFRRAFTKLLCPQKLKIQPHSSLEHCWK
# Histamine H3 receptor [3] = target: T2, Histamine H3 receptor; experiment: Inhibition of human H3-receptor using [3H]N-alpha-methyl histamine
# In short: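 Membrane fractions from stably transfected CHO cells expressing human H3 receptor; radioligand displacement binding.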
# Histamine H4 receptor = Histamine H4 receptor (Homo sapiens, UniProt Q9H3N8); experiment: Inhibition of human Histamine H4 receptor
# Sequence of Histamine H4 receptor (Q9H3N8 whole entry): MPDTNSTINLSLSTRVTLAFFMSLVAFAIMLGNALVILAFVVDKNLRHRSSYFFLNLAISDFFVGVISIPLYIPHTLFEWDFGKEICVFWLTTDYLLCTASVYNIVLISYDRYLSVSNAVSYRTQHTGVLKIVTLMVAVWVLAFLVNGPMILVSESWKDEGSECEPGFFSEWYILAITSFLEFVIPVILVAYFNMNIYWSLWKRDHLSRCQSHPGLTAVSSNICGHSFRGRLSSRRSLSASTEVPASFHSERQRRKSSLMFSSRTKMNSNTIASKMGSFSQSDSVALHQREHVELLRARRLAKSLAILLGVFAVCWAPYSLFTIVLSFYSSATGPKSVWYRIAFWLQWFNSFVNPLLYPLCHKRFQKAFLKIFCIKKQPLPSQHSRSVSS
# Histamine H3 receptor [4] = target: T1, Histamine H3 receptor; experiment: Inhibition of rat Histamine H3 receptor using [3H]N-alpha-methyl histamine
# In short: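 Male Sprague–Dawley rat brain (minus cerebellum) homogenate, 800 μg, incubated 1 h at 25 °C in 50 mM Na2HPO4/KH2PO4 pH 7.5 with 0.25 nM radioligand. Bound ligand separated on GF/B filters and counted by scintillation; nonspecific binding taken with 10 μM thioperamide. […] Mean ± SE.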
# T1 sequence (Q9QYN8 whole entry): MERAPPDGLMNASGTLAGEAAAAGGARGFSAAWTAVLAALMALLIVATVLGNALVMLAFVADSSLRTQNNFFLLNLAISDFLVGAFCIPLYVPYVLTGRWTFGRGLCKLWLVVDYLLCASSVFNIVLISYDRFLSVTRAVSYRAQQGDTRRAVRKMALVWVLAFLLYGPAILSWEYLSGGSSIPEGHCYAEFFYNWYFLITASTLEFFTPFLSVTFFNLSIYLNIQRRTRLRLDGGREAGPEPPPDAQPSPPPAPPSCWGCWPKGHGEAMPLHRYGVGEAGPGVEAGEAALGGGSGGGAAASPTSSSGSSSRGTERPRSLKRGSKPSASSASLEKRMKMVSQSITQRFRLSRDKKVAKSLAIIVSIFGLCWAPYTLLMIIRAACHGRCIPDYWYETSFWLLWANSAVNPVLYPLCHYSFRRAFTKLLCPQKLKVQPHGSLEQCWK
Structure (SMILES),Ki (Histamine H3 receptor [1]),EC50 (Histamine H3 receptor [2]),other results
NC[C@H]1C[C@@H]1c1cnc[nH]1,10.1 nM,–,–
NC[C@H]1C[C@H]1c1cnc[nH]1,64.7 nM,–,–
N[C@H]1C[C@H]1c1c[nH]cn1,1380 nM,–,–
NC[C@@H]1C[C@H]1c1c[nH]cn1,22.6 nM,–,–
NC[C@@H]1C[C@@H]1c1cnc[nH]1,2.5 nM,96 nM,–
NCC[C@H]1C[C@H]1c1cnc[nH]1,4.78 nM,1410 nM,–
N[C@@H]1C[C@@H]1c1c[nH]cn1,91.2 nM,–,EC50 (Histamine H3 receptor [3]): 2330 nM
NCC[C@@H]1C[C@@H]1c1cnc[nH]1,1.31 nM,10 nM,–
N=C(N)SCCc1cnc[nH]1 [IMETIT],–,1.9 nM,EC50 (Histamine H4 receptor): 51 nM
S=C(NC1CCCCC1)N1CCC(c2cnc[nH]2)CC1 [THIOPERAMIDE],–,–,Ki (Histamine H3 receptor [4]): 2.65 nM
N[C@@H]1C[C@H]1c1cnc[nH]1 [VUF-5296],42.2 nM,724 nM,–
N[C@H]1C[C@@H]1c1c[nH]cn1 [VUF-5297],4.3 nM,42 nM,–
